Data from ChEMBL document CHEMBL5724801, “EUbOPEN Chemogenomics Library - Multiplex” (2024).
“And” between values parts separate entries of the source, which are not always exact repeats. Equal values may be shown once.

Test system: U2OS
Test: Multiplex assay against U2OS
Type: toxicity, cell-based
Conditions: human
Procedure, shortened: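 Per cents of healthy-nucleus cells form the tubulin, mitochondrial-mass and membrane-permeability phenotype values. Live cells were stained at seeding with Hoechst33342, BioTracker Green Microtubule Cytoskeleton Dye, MitoTracker Red and Annexin V Alexa Fluor 680. After compound addition they were imaged on a CQ1 microscope at 37°C and 5% CO2, and CellPathfinder machine-learning gating split them into Hoechst high-intensity objects or normal cells, normal cells into healthy, pyknosed or fragmented nuclei, and pyknosed cells into mitotic or apoptotic.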

[1] = 12 h, 1 µM, compound concentration 1 uM
[2] = 12 h, 10 µM, compound concentration 10 uM
[3] = 24 h, 1 µM, compound concentration 1 uM
[4] = 24 h, 10 µM, compound concentration 10 uM
[5] = 48 h, 1 µM, compound concentration 1 uM
[6] = 48 h, 10 µM, compound concentration 10 uM

Cl.N=C(N)NC(=O)Cc1c(Cl)cccc1Cl [GUANFACINE HYDROCHLORIDE]
Population Apoptotic (%) [1]: 80% and 100% | Population Fragmented Nuclei (%) [1]: 28% and 20% | Population Healthy Nuclei (%) [1]: 55% and 72% | Population Hoechst High Intensity Objects (%) [1]: 4% and 2% | Population Membrane Permeable-Phenotype (%) [1]: 5% and 8% | Population Mitochondria Different-Phenotype (%) [1]: 1% and 2% | Population Mitotic Cells (%) [1]: 19% and 0% | Population Normal (%) [1]: 95% and 97% | Population Pyknosed Nuclei (%) [1]: 16% and 7% | Population Tubulin-Different-Phenotype (%) [1]: 2% and 6% | Total Cell Count [1]: 165 and 129 | Population Apoptotic (%) [2]: 87% and 77% | Population Fragmented Nuclei (%) [2]: 27% and 18% | Population Healthy Nuclei (%) [2]: 61% and 74% | Population Hoechst High Intensity Objects (%) [2]: 1% | Population Membrane Permeable-Phenotype (%) [2]: 10% and 12% | Population Mitochondria Different-Phenotype (%) [2]: 3% and 7% | Population Mitotic Cells (%) [2]: 12% and 22% | Population Normal (%) [2]: 98% | Population Pyknosed Nuclei (%) [2]: 11% and 7% | Population Tubulin-Different-Phenotype (%) [2]: 7% and 10% | Total Cell Count [2]: 280 and 130 | Population Apoptotic (%) [3]: 75% and 83% | Population Fragmented Nuclei (%) [3]: 32% and 18% | Population Healthy Nuclei (%) [3]: 56% and 74% | Population Hoechst High Intensity Objects (%) [3]: 3% and 0% | Population Membrane Permeable-Phenotype (%) [3]: 5% and 8% | Population Mitochondria Different-Phenotype (%) [3]: 3% and 4% | Population Mitotic Cells (%) [3]: 25% and 16% | Population Normal (%) [3]: 96% and 99% | Population Pyknosed Nuclei (%) [3]: 10% and 7% | Population Tubulin-Different-Phenotype (%) [3]: 2% and 5% | Total Cell Count [3]: 194 and 160 | Population Apoptotic (%) [4]: 84% and 83% | Population Fragmented Nuclei (%) [4]: 25% and 15% | Population Healthy Nuclei (%) [4]: 64% and 76% | Population Hoechst High Intensity Objects (%) [4]: 0% and 2% | Population Membrane Permeable-Phenotype (%) [4]: 9% and 10% | Population Mitochondria Different-Phenotype (%) [4]: 2% and 4% | Population Mitotic Cells (%) [4]: 15% and 16% | Population Normal (%) [4]: 99% and 97% | Population Pyknosed Nuclei (%) [4]: 9% and 7% | Population Tubulin-Different-Phenotype (%) [4]: 4% and 5% | Total Cell Count [4]: 326 and 160 | Population Apoptotic (%) [5]: 89% and 90% | Population Fragmented Nuclei (%) [5]: 28% and 16% | Population Healthy Nuclei (%) [5]: 60% and 73% | Population Hoechst High Intensity Objects (%) [5]: 2% and 3% | Population Membrane Permeable-Phenotype (%) [5]: 4% and 8% | Population Mitochondria Different-Phenotype (%) [5]: 3% and 4% | Population Mitotic Cells (%) [5]: 10% and 9% | Population Normal (%) [5]: 97% and 96% | Population Pyknosed Nuclei (%) [5]: 10% | Population Tubulin-Different-Phenotype (%) [5]: 3% and 6% | Total Cell Count [5]: 262 and 217 | Population Apoptotic (%) [6]: 90% and 95% | Population Fragmented Nuclei (%) [6]: 21% and 14% | Population Healthy Nuclei (%) [6]: 68% and 74% | Population Hoechst High Intensity Objects (%) [6]: 2% and 1% | Population Membrane Permeable-Phenotype (%) [6]: 8% and 10% | Population Mitochondria Different-Phenotype (%) [6]: 3% and 1% | Population Mitotic Cells (%) [6]: 9% and 4% | Population Normal (%) [6]: 97% and 98% | Population Pyknosed Nuclei (%) [6]: 10% and 11% | Population Tubulin-Different-Phenotype (%) [6]: 4% and 3% | Total Cell Count [6]: 440 and 213

Cl.Cl.OCCOCCN1CCN(C(c2ccccc2)c2ccc(Cl)cc2)CC1 (stereo unspecified) [HYDROXYZINE HYDROCHLORIDE]
Population Apoptotic (%) [1]: 60% and 80% | Population Fragmented Nuclei (%) [1]: 29% and 13% | Population Healthy Nuclei (%) [1]: 61% and 78% | Population Hoechst High Intensity Objects (%) [1]: 0% and 1% | Population Membrane Permeable-Phenotype (%) [1]: 11% and 9% | Population Mitochondria Different-Phenotype (%) [1]: 4% and 6% | Population Mitotic Cells (%) [1]: 40% and 20% | Population Normal (%) [1]: 99% and 98% | Population Pyknosed Nuclei (%) [1]: 9% and 7% | Population Tubulin-Different-Phenotype (%) [1]: 7% and 8% | Total Cell Count [1]: 208 and 139 | Population Apoptotic (%) [2]: 58% and 88% | Population Fragmented Nuclei (%) [2]: 20% and 26% | Population Healthy Nuclei (%) [2]: 66% | Population Hoechst High Intensity Objects (%) [2]: 1% and 2% | Population Membrane Permeable-Phenotype (%) [2]: 9% and 5% | Population Mitochondria Different-Phenotype (%) [2]: 10% and 7% | Population Normal (%) [2]: 98% and 97% | Population Pyknosed Nuclei (%) [2]: 13% and 6% | Population Tubulin-Different-Phenotype (%) [2]: 6% and 7% | Total Cell Count [2]: 316 and 141 | Population Apoptotic (%) [3]: 96% and 77% | Population Fragmented Nuclei (%) [3]: 25% and 9% | Population Healthy Nuclei (%) [3]: 63% and 77% | Population Hoechst High Intensity Objects (%) [3]: 1% and 2% | Population Membrane Permeable-Phenotype (%) [3]: 8% and 5% | Population Mitochondria Different-Phenotype (%) [3]: 4% and 1% | Population Normal (%) [3]: 98% and 97% | Population Pyknosed Nuclei (%) [3]: 10% and 12% | Population Tubulin-Different-Phenotype (%) [3]: 7% and 1% | Total Cell Count [3]: 232 and 148 | Population Apoptotic (%) [4]: 73% and 61% | Population Fragmented Nuclei (%) [4]: 23% and 31% | Population Healthy Nuclei (%) [4]: 63% and 60% | Population Hoechst High Intensity Objects (%) [4]: 2% | Population Membrane Permeable-Phenotype (%) [4]: 10% and 12% | Population Mitochondria Different-Phenotype (%) [4]: 8% and 13% | Population Mitotic Cells (%) [4]: 26% and 38% | Population Normal (%) [4]: 97% | Population Pyknosed Nuclei (%) [4]: 12% and 7% | Population Tubulin-Different-Phenotype (%) [4]: 4% and 9% | Total Cell Count [4]: 359 and 168 | Population Apoptotic (%) [5]: 89% and 90% | Population Fragmented Nuclei (%) [5]: 24% and 14% | Population Healthy Nuclei (%) [5]: 62% and 76% | Population Hoechst High Intensity Objects (%) [5]: 2% | Population Membrane Permeable-Phenotype (%) [5]: 4% and 5% | Population Mitochondria Different-Phenotype (%) [5]: 3% | Population Mitotic Cells (%) [5]: 10% | Population Normal (%) [5]: 97% | Population Pyknosed Nuclei (%) [5]: 13% and 8% | Population Tubulin-Different-Phenotype (%) [5]: 4% and 0% | Total Cell Count [5]: 300 and 230 | Population Apoptotic (%) [6]: 83% | Population Fragmented Nuclei (%) [6]: 17% and 27% | Population Healthy Nuclei (%) [6]: 68% and 64% | Population Hoechst High Intensity Objects (%) [6]: 2% and 5% | Population Membrane Permeable-Phenotype (%) [6]: 8% and 10% | Population Mitochondria Different-Phenotype (%) [6]: 6% and 5% | Population Mitotic Cells (%) [6]: 16% | Population Normal (%) [6]: 97% and 94% | Population Pyknosed Nuclei (%) [6]: 13% and 8% | Population Tubulin-Different-Phenotype (%) [6]: 4% and 5% | Total Cell Count [6]: 456 and 231

CCCCC1=NC2(CCCC2)C(=O)N1Cc1ccc(-c2ccccc2-c2nnn[nH]2)cc1 [IRBESARTAN]
Population Apoptotic (%) [1]: 83% and 77% | Population Fragmented Nuclei (%) [1]: 25% and 9% | Population Healthy Nuclei (%) [1]: 66% and 82% | Population Hoechst High Intensity Objects (%) [1]: 2% and 0% | Population Membrane Permeable-Phenotype (%) [1]: 5% and 11% | Population Mitochondria Different-Phenotype (%) [1]: 1% | Population Mitotic Cells (%) [1]: 16% and 22% | Population Normal (%) [1]: 97% and 99% | Population Pyknosed Nuclei (%) [1]: 7% | Population Tubulin-Different-Phenotype (%) [1]: 1% and 8% | Total Cell Count [1]: 233 and 124 | Population Apoptotic (%) [2]: 91% and 100% | Population Fragmented Nuclei (%) [2]: 22% and 18% | Population Healthy Nuclei (%) [2]: 68% and 74% | Population Hoechst High Intensity Objects (%) [2]: 2% and 0% | Population Membrane Permeable-Phenotype (%) [2]: 4% and 8% | Population Mitochondria Different-Phenotype (%) [2]: 3% and 6% | Population Mitotic Cells (%) [2]: 8% and 0% | Population Normal (%) [2]: 97% and 100% | Population Pyknosed Nuclei (%) [2]: 9% and 8% | Population Tubulin-Different-Phenotype (%) [2]: 2% and 8% | Total Cell Count [2]: 254 and 100 | Population Apoptotic (%) [3]: 70% and 66% | Population Fragmented Nuclei (%) [3]: 23% and 12% | Population Healthy Nuclei (%) [3]: 69% and 76% | Population Hoechst High Intensity Objects (%) [3]: 3% and 2% | Population Membrane Permeable-Phenotype (%) [3]: 6% and 9% | Population Mitochondria Different-Phenotype (%) [3]: 3% and 2% | Population Mitotic Cells (%) [3]: 29% and 33% | Population Normal (%) [3]: 96% and 97% | Population Pyknosed Nuclei (%) [3]: 7% and 10% | Population Tubulin-Different-Phenotype (%) [3]: 3% and 4% | Total Cell Count [3]: 241 and 142 | Population Apoptotic (%) [4]: 96% and 91% | Population Fragmented Nuclei (%) [4]: 18% | Population Healthy Nuclei (%) [4]: 73% and 72% | Population Hoechst High Intensity Objects (%) [4]: 2% and 0% | Population Membrane Permeable-Phenotype (%) [4]: 6% and 7% | Population Mitochondria Different-Phenotype (%) [4]: 3% | Population Mitotic Cells (%) [4]: 4% and 8% | Population Normal (%) [4]: 97% and 99% | Population Pyknosed Nuclei (%) [4]: 8% | Population Tubulin-Different-Phenotype (%) [4]: 4% and 3% | Total Cell Count [4]: 301 and 135 | Population Apoptotic (%) [5]: 97% and 94% | Population Fragmented Nuclei (%) [5]: 18% and 14% | Population Healthy Nuclei (%) [5]: 71% and 76% | Population Hoechst High Intensity Objects (%) [5]: 2% and 4% | Population Membrane Permeable-Phenotype (%) [5]: 5% and 6% | Population Mitochondria Different-Phenotype (%) [5]: 2% and 1% | Population Mitotic Cells (%) [5]: 2% and 5% | Population Normal (%) [5]: 97% and 95% | Population Pyknosed Nuclei (%) [5]: 10% and 9% | Population Tubulin-Different-Phenotype (%) [5]: 2% | Total Cell Count [5]: 357 and 198 | Population Apoptotic (%) [6]: 89% and 94% | Population Fragmented Nuclei (%) [6]: 14% and 16% | Population Healthy Nuclei (%) [6]: 75% and 72% | Population Hoechst High Intensity Objects (%) [6]: 3% and 4% | Population Membrane Permeable-Phenotype (%) [6]: 7% and 9% | Population Mitochondria Different-Phenotype (%) [6]: 3% and 7% | Population Mitotic Cells (%) [6]: 10% and 5% | Population Normal (%) [6]: 96% and 95% | Population Pyknosed Nuclei (%) [6]: 9% and 10% | Population Tubulin-Different-Phenotype (%) [6]: 3% and 7% | Total Cell Count [6]: 419 and 175
